Screening results: PubChem BioAssay, several laboratories
An excerpt weighted towards active compounds, which were near 3% of everything screened.
MEKK2mut PB1 HTS = MEK5 binding signal on mutant MEKK2 PB1, primary screen, biochemical, multiplex bead flow cytometry, Alexa488-MEK5; Alexa488-MEK5 binding to MEKK2 mutant; percent response, % at 10 µM; actives 0.35% (n = 290,000); AID 1530, 2009; in the data active = percent response above about 24%, passing the limit was not always enough
MEKK2wt PB1 HTS = modulators of MEK5 binding to wildtype MEKK2, primary screen, biochemical, multiplex bead flow cytometry, Alexa488-MEK5 | Mitogen-activated protein kinase kinase kinase 2 (Homo sapiens), Q9Y2U5 | Alexa488-MEK5 binding to MEKK2 WT; actives lie on both sides | binding response (% of control), % at 10 µM | actives 1.1% (n = 290,000) | AID 1531, 2009; in the data active = binding response below about 67% or above about 130%
Apaf1 inhib = inhibitors of human Apaf-1 apoptosome, primary screen, biochemical, DEVD-Rh110 fluorescence, uHTS; reconstituted apoptosome caspase-3 activity; inhibition, % at 20 µM; actives 0.71% (n = 330,000); active = inhibition of at least 40% at 20 µM;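 note: plate controls were DMSO wells for no effect and DEVD-CHO caspase inhibitor wells for full effect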
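Material: reconstituted apoptosome with Apaf-1, cytochrome c, caspase-9, procaspase-3, dATP / Buffer or medium: pH 7.5 Hepes buffer with CHAPS, BSA, DTT / Also added: cytochrome c with DEVD-Rh110 / Schedule: compound with Apaf-1, dATP, procaspase-3 30 min, then 50 min reaction, room temperature / Technique: rhodamine 110 fluorescence at Ex 480/Em 540 nm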
UBC13 polyUb = UBC13 polyubiquitin chain formation inhibitors, primary screen, biochemical, TR-FRET, uHTS | inhibition, % at 20 µM | Ubiquitin-conjugating enzyme E2 N (Homo sapiens), P61088 | actives 0.47% (n = 330,000); in the data active = inhibition above about 45%, passing the limit was not always enough
MEKK3 PB1 HTS = modulators of MEKK3-MEK5 PB1 binding, primary screen, biochemical, wildtype MEKK3, multiplex bead flow cytometry, Alexa488-MEK5; actives 1.4% (n = 290,000); AID 1529, 2009; binding response (% of control), % at 10 µM; bead-based flow cytometry, Alexa488-MEK5 binding to MEKK3; actives lie on both sides; 0 = blocked by unlabeled MEK5, 100 = vehicle;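 active = binding response more than 3 SD above or below the average of its plate-row segment, actives on both sides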;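 note: Alexa488 bead fluorescence after subtracting the streptavidin-only scavenger bead signal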
Target sequence (Q99759 whole entry, looked up): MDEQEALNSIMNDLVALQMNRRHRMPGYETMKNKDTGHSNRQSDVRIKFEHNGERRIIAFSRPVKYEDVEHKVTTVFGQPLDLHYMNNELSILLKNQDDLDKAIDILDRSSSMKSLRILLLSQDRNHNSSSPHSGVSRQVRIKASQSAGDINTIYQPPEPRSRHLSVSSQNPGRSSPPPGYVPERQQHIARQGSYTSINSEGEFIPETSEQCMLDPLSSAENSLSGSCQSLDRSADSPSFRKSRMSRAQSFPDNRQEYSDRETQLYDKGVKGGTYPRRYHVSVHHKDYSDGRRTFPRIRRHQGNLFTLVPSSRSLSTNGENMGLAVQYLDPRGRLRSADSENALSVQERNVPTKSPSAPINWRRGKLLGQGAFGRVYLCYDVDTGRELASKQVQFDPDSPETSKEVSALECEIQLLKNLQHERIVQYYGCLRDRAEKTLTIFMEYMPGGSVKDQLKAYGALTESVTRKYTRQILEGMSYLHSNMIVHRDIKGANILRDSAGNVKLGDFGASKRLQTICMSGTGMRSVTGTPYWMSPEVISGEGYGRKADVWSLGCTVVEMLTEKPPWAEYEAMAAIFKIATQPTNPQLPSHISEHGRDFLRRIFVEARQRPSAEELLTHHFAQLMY
UCH37 DUB inh = inhibitors of human UCH37 deubiquitinase, primary screen, biochemical, Ub-AMC cleavage, fluorescence; actives 0.33% (n = 330,000); Ubiquitin carboxyl-terminal hydrolase isozyme L5 (Homo sapiens), Q9Y5K5; inhibition, % (test concentration not listed); AID 588478, 2011; purified proteasome/UCH37;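 active = mean inhibition over replicate wells above about 20%, limit read from the data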;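 note: 0% = compound-free wells with enzyme and 100% = wells lacking proteasome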
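assay system = human UCH37 enzyme supplied as purified proteasome complex | amount = proteasome at 0.15 nM in the dispensed enzyme solution | schedule = 30 min compound-proteasome preincubation then 25 min substrate reaction, room temperature | measured by = fluorescence, ex 355 nm, em 460 nm | benchmarks = no-proteasome wells (full inhibition) and compound-free wells (no inhibition)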
MEKK2wt confirm = modulators of MEK5 binding to wildtype MEKK2, confirmation, biochemical, single concentration, multiplex bead flow cytometry | AID 1892, 2009 | Alexa488-MEK5 binding to MEKK2 WT; actives lie on both sides | actives 2.4% (n = 5,900) | shares compounds with MEKK3 PB1 HTS | binding response (% of control), % at 10 µM; in the data active = binding response below about 16% or above about 210%; inactive = in between
MEKK2mut-MEK5 = mutant MEKK2 PB1-MEK5 binding signal retest – biochemical, single concentration, multiplex bead flow cytometry, confirmation; shares compounds with MEKK3 PB1 HTS; Alexa488-MEK5 binding to MEKK2 mutant; percent response, % at 10 µM; actives 2% (n = 5,900); AID 1893, 2009; in the data active = percent response mostly above about 71%, no sharp cut-off; inactive = mostly below about 38%;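 note: higher means compound restores mutant binding toward wildtype level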
MEKK3 confirm = MEKK3 wild-type PB1 binding to MEK5, inhibitors, confirmation, biochemical, bead multiplex flow cytometry, single concentration, wildtype; shares compounds with MEKK3 PB1 HTS; Alexa488-MEK5 binding to MEKK3; stronger effect = lower value; binding response (% of control), % at 10 µM; actives 1.8% (n = 5,900);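 active = binding response below 72% of control, or above a set upper limit, though filed actives all read lower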;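 note: 100% = DMSO only wells and 0% = binding blocked by excess unlabeled MEK5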
Starred values were filed as active, the others as inactive; nt = no result given; [ ] = dose if it differs, or a comment.

SMILES | MEKK2mut PB1 HTS | MEKK2wt PB1 HTS | Apaf1 inhib | UBC13 polyUb | MEKK3 PB1 HTS | UCH37 DUB inh | MEKK2wt confirm | MEKK2mut-MEK5 | MEKK3 confirm
O=C(C[n+]1ccccc1)N/N=C/c1ccccc1Cl | nt | nt | -2 | 3 | nt | nt | nt | nt | nt
Cc1nc2cc(NC(=O)N3CC4(C)CC3CC(C)(C)C4)ccc2n1C (centres undefined) | -29 | -2.0*[inhibitor] | -15 | -2 | 2.0*[inhibitor] | 0 | 106 | 4 | 101
CC(C)OP(=O)(c1ccccc1)c1ccccc1 | 0 | 109 | 1 | 10 | 153* | 2 | 115 | 8 | 105
O=C(CSCC(=O)N1CCOCC1)Nc1nc(-c2ccccc2)cs1 | 22 | 118 | -12 | -5 | 131* | 4 | 96 | -1 | 98
COc1ccccc1NC(=O)c1ccc(NC(=O)COC(=O)CC(NC(=O)c2ccccc2Cl)c2ccccc2)cc1 (centres undefined) | 0 | 103 | 4 | -9 | 130* | 6 | 93 | -8 | 108
CCCNC(=O)[C@H](Cc1c[nH]c2ccccc12)NC(=O)c1ccccc1Cl | 4 | 95 | 12 | 1 | 89 | 1 | nt | nt | nt
CCCCNC(=S)Nc1ccccc1F | 25* | 108 | -8 | -1 | 111 | 5 | 108 | 0 | 101
CCN(c1ccccc1)S(=O)(=O)c1cc(NC(=O)Nc2ccccc2C#N)ccc1Cl | 0 | 108 | 13 | -4 | 133* | -3 | 106 | 3 | 102
COc1ccccc1CNCC(O)(c1ccc(Cl)cc1)c1ccc(Cl)cc1 | 21 | 163* | 25 | 17 | 104 | 2 | 146 | 25 | 102
CCc1ccc(O)c(N=Cc2ccccc2O)c1 | -2 | 93 | -25 | 2 | 97 | 4 | nt | nt | nt
CC(=O)c1cccc(NCC(=O)c2ccc(C)c([N+](=O)[O-])c2)c1 | 7 | 107 | 6 | -3 | 106 | 5 | nt | nt | nt
N#CCCSCc1ccc2oc(C(=O)O)cc2c1 | -45 | 0.0*[inhibitor] | -5 | -8 | 2.0*[inhibitor] | -1 | 109 | 9 | 109
CN1/C(=C\C(=O)c2cccnc2)C(C)(C)c2ccccc21 | 0 | 105 | 0 | -18 | 147* | 0 | 85 | -9 | 76
Cc1cc(/C=C2/SC(=O)N(CC(=O)N3CCOCC3)C2=O)c(C)n1-c1ccccc1F | 0 | 105 | 3 | -2 | 148* | 1 | 103 | -8 | 98
O=C(NCCO)Nc1ccc2nsnc2c1 | -14 | 63 | -2 | 31 | 63 | -285 | nt | nt | nt
COC(=O)CCCC1=CC2=C(c3ccccc3)C(=O)C(C)(OC(=O)C3CCCC3)C(=O)C2=CN1C1CC1 (centres undefined) | 1 | 155* | 17 | -30 | 122 | 2 | 103 | 0 | 102
